A short description of series [1]: Metal chelating activity assessed as V3+-compound complex formation after 1 hr by LC-HRMS analysis. The essentials: (§1)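 500 μg of ligand was dissolved in 1 mL PBS (pH 7.5) and stirred with excess (15 mg) AlCl3, AuCl3 or VCl3 at room temperature for 1 h. Samples went through C18 SPE with a water wash and MeOH elution, were dried, and were redissolved at 500 μg mL−1 in MeOH. Complexes were detected by C18 LC-HRMS using a water/acetonitrile 0.1% formic acid gradient.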

For series [2], the system named is Vero. Put plainly: Cytotoxicity against African green monkey Vero cells after 24 hrs by alamar blue assay. Type of series: cell-based. The note with it: chlorocebus sabaeus. The procedure, abridged:
(§2)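 Cytotoxicity was measured with Alamar blue. Fluorescence (ex 560/12, em 590 nm) was read at time zero and 4 h after Alamar blue addition, and IC50 values were calculated from these readings. The free ligand and its Fe(III) and Ga(III) complexes were tested.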

Series [3] concerns Proteus vulgaris. Put plainly: Antimicrobial activity against Proteus vulgaris ATCC 12454 after 22 hrs by micro broth dilution assay. The following applies: ATCC 12454, 22 h. Type of series: functional, organism-based. The essentials:
(§3)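 CLSI broth microdilution, run in triplicate. OD600 was read at time zero and again after 22 h at 37 °C, and percent growth inhibition was calculated from these readings. The free ligand and its Fe(III) and Ga(III) complexes were tested.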
For orientation: Dilution methods test growth across graded concentrations, often in twofold steps.

In series [4] the test system is Keratinocyte. As to the kind of experiment: Cytotoxicity against human epidermal keratinocytes after 24 hrs by alamar blue assay. The essentials:
as §2
For orientation: Resazurin is reduced to fluorescent resorufin, in cell work by metabolically active cells.

In series [5] the test system is Enterococcus faecium. Put plainly: Antimicrobial activity against vancomycin-resistant Enterococcus faecium EF379 after 22 hrs by micro broth dilution assay. The format is functional, organism-based. The note with it: EF379, 22 h. The essentials: as §3
Series [6] deals with Staphylococcus aureus. As to the kind of experiment: Antibacterial activity against methicillin-resistant Staphylococcus aureus ATCC 33591 after 22 hrs by microbroth dilution method. Type of series: functional, organism-based. The following applies: ATCC 33591, 22 h. The essentials: as §3
Series [7] can be described thus: Metal chelating activity assessed as Al3+-compound complex formation after 1 hr by LC-HRMS analysis. The procedure, abridged:
as §1

The nature of series [8]: Metal chelating activity assessed as Au3+-compound complex formation after 1 hr by LC-HRMS analysis. The procedure, abridged: as §1
For series [9], the system named is Staphylococcus warneri. As to the kind of experiment: Antimicrobial activity against Staphylococcus warneri ATCC 17917 after 22 hrs by micro broth dilution assay. The format is functional, organism-based. The note with it: ATCC 17917, 22 h. The essentials:
as §3

pIC50: −log10 of the molar value. The source made the active and inactive calls. No cut-off for these calls is given here.

One may read the pIC50 as the negative decadic logarithm of the IC50, by convention in mol/L. Consider `CCCCCCCCCCCC(=O)NC(CCCN(O)C=O)C(O)C(C)C(=O)N[C@@H](CO)C(=O)N[C@@H]1CCCN(O)C(=O)CC(C)OC(=O)[C@H]([C@@H](O)C(=O)O)NC(=O)[C@H]([C@@H](C)O)NC1=O` (some centres undefined), for which the result in series [1], in series [7] and in series [8] was Active. The Activity entry in series [2] and in series [4] was “Non-Toxic” throughout. The pIC50 was 4.85 in [3], 4.96 in series [5], 4.46 in series [6] and 4.55 in series [9].

The record behind these values is ChEMBL document CHEMBL4251718, “Isolation of Imaqobactin, an Amphiphilic Siderophore from the Arctic Marine Bacterium Variovorax Species RKJM285” (J Nat Prod, 2018).
